The subject of one experiment is Pseudomonas aeruginosa. Kind of experiment: Antibacterial activity against Pseudomonas aeruginosa. It is filed as functional, organism-based. The gist of the method:
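Twofold serial dilutions in 96-well microtiter plates from a 10 mg/mL DMSO starting concentration; DMSO solvent control, kanamycin positive control. Wells inoculated with 1:100 dilution of overnight cultures (P. aeruginosa strain PA10). Incubated 37 °C for 24 h; MIC scored as lowest well showing growth inhibition.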

The next experiment relates to Escherichia coli. The experiment is described as follows: Antibacterial activity against Escherichia coli. It is filed as functional, organism-based.
In experiment [1] the test system is Staphylococcus aureus. Kind of experiment: Antibacterial activity against methicillin sensitive Staphylococcus aureus UAMS1. It counts as functional. The gist of the method: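 Broth microdilution in Mueller Hinton broth; DMSO stocks (12.8 mg/mL) serially diluted, 2 µL added per well, giving up to 256 µg/mL. Inoculum grown at 37 °C, 200 rpm to OD600 0.18, diluted to final 3x10^5 cells/mL, count confirmed by plating. Technical duplicate; 16-24 h at 37 °C; MIC = lowest concentration with visual growth inhibition.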

The test system of experiment [2] is Staphylococcus aureus. The experiment is described as follows: Antibacterial activity against methicillin resistant Staphylococcus aureus USA300. It is filed as functional. The gist of the method: (§1)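 Broth microdilution MIC in Mueller Hinton broth. Stocks 12.8 mg/mL in DMSO, serially diluted twofold, 2 µL added per well (top final 256 µg/mL). Inoculum grown at 37 °C, 200 rpm to OD600 0.18, then diluted to 3x10^5 cells/mL final, checked by plate count. Incubated 16-24 h at 37 °C, technical duplicates. MIC read as lowest concentration with visible growth inhibition.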

In a further experiment the test system is Acinetobacter baumannii. Kind of experiment: Antibacterial activity against Acinetobacter baumannii. It is filed as functional, organism-based.
The subject of experiment [3] is Staphylococcus aureus. Kind of experiment: Potency index, ratio of albocycline MIC to test compound MIC for methicillin resistant Staphylococcus aureus USA300. It counts as functional.
Experiment [4] concerns Staphylococcus aureus. The experiment is described as follows: Antibacterial activity against vancomycin-resistant Staphylococcus aureus. It counts as functional. The gist of the method:
as §1

The subject of experiment [5] is Staphylococcus aureus. Kind of experiment: Antibacterial activity against methicillin resistant Staphylococcus aureus. It is filed as functional. The essentials: as §1
Experiment [6] relates to Staphylococcus aureus. Kind of experiment: Antibacterial activity against vancomycin-intermediate Staphylococcus aureus. It is filed as functional. The essentials:
as §1

Values after ≈ are worked out from the molar mass of the structure shown. Active and inactive are the calls of the source. The rule behind the calls is not given here.

`CO[C@H]1/C=C/[C@@](C)(O)C(SCCN)CC(=O)O[C@H](C)[C@@H](C)CC/C=C/1C` (mixture of isomers): the result in the experiment with Pseudomonas aeruginosa, with Escherichia coli and with Acinetobacter baumannii was inactive. The minimal inhibitory concentration (MIC) is 128 µg/mL with Staphylococcus aureus [1] and 256 µg/mL in the experiment with Staphylococcus aureus [2].
With `CO[C@H]1/C=C/[C@@](C)(O)/C=C/C(=O)O[C@H](C)[C@@H](C)CC/C=C/1COP(=O)(Oc1ccccc1)Oc1ccccc1`, the MIC in the experiment with Staphylococcus aureus [1] and against Staphylococcus aureus [2] was over 256 µg/mL in each case.
As for `C/C1=C\CC[C@H](C)[C@@H](C)OC(=O)/C=C/[C@](C)(O)/C=C/[C@@H]1O`, the minimum inhibitory concentration (MIC) with Staphylococcus aureus [1] worked out at 8 µg/mL (≈ 27.2 µM); in the experiment on Staphylococcus aureus [2], 4 µg/mL (≈ 13.6 µM).
As for `C#CCO[C@@]1(C)/C=C/C(=O)O[C@H](C)[C@@H](C)CC/C=C(\C)[C@@H](OC)/C=C/1`, the MIC against Staphylococcus aureus [1] was over 256 µg/mL.
Turning to `CO[C@H]1/C=C/[C@@](C)(OC(=O)c2ccc(F)cc2)/C=C/C(=O)O[C@H](C)[C@@H](C)CC/C=C/1C`, the Ratio in the experiment on Staphylococcus aureus [3] came out at 2. Also, the MIC in the experiment with Staphylococcus aureus [1] and in the experiment with Staphylococcus aureus [2] was 1 µg/mL (≈ 2.32 µM) in each case.
Regarding `CO[C@H]1/C=C/[C@@](C)(O)/C=C/C(=O)O[C@H](C)[C@@H](C)CC/C=C/1C`, the minimal inhibitory concentration (MIC) with Staphylococcus aureus [4] came to 0.5 µg/mL (≈ 1.62 µM); in the experiment with Staphylococcus aureus [1], 2 µg/mL (≈ 6.48 µM); in the experiment on Staphylococcus aureus [2], 2 µg/mL (≈ 6.48 µM); against Staphylococcus aureus [5], 0.5 µg/mL (≈ 1.62 µM); with Staphylococcus aureus [6], 0.5 µg/mL (≈ 1.62 µM).
As for `COC/C1=C\CC[C@H](C)[C@@H](C)OC(=O)/C=C/[C@](C)(O)/C=C/[C@@H]1OC`, the minimal inhibitory concentration (MIC) with Staphylococcus aureus [1] was 128 µg/mL (≈ 378 µM).
Same read-out and setting: the same measure for `CO[C@H]1/C=C/[C@@](C)(O)/C=C/C(=O)O[C@H](C)[C@@H](C)CC/C=C/1C=O`: 32 µg/mL (≈ 99.3 µM); for `CO[C@H]1/C=C/[C@@](C)(O)/C=C/C(=O)O[C@H](C)[C@@H](C)CC/C=C/1CO`: 32 µg/mL (≈ 98.6 µM).
